ChEMBL document CHEMBL5705891, “Small-molecule kinase inhibitors provide insight into Mps1 cell cycle function” (Nat Chem Biol, 2010)
Values belong to the compound of their own block, whether it stands above or below them. Active and inactive are the calls of the source. No cut-off for these calls is given here.

Columns and labels:
[1] = biological target: Aurora kinase C (Homo sapiens) (UniProt Q9UQB9); assay: Inhibition of AURKC (unknown origin) assessed as residual enzyme activity at 10 uM by Ambit kinase binding assay relative to control
[2] = biological target: Calcium/calmodulin-dependent protein kinase kinase 2 (Homo sapiens) (UniProt Q96RR4); assay: Inhibition of CAMKK2 (unknown origin) assessed as residual enzyme activity at 10 uM by Ambit kinase binding assay relative to control
[3] = biological target: Dual specificity protein kinase CLK2 (Homo sapiens) (UniProt P49760); assay: Inhibition of CLK2 (unknown origin) assessed as residual enzyme activity at 10 uM by Ambit kinase binding assay relative to control
[4] = biological target: Inhibitor of nuclear factor kappa-B kinase subunit alpha (Homo sapiens) (UniProt O15111); assay: Inhibition of IKK-alpha (unknown origin) assessed as residual enzyme activity at 10 uM by Ambit kinase binding assay relative to control
[5] = biological target: Serine/threonine-protein kinase 24 (Homo sapiens) (UniProt Q9Y6E0); assay: Inhibition of MST3 (unknown origin) assessed as residual enzyme activity at 10 uM by Ambit kinase binding assay relative to control
[6] = biological target: Serine/threonine-protein kinase 26 (Homo sapiens) (UniProt Q9P289); assay: Inhibition of MST4 (unknown origin) assessed as residual enzyme activity at 10 uM by Ambit kinase binding assay relative to control
[7] = biological target: Ribosomal protein S6 kinase alpha-5 (Homo sapiens) (UniProt O75582); assay: Inhibition of RPS6KA5 kinase domain 2 (unknown origin) assessed as residual enzyme activity at 10 uM by Ambit kinase binding assay relative to control
[8] = biological target: Serine/threonine-protein kinase TAO3 (Homo sapiens) (UniProt Q9H2K8); assay: Inhibition of TAOK3 (unknown origin) assessed as residual enzyme activity at 10 uM by Ambit kinase binding assay relative to control
U2OS [9] = assay: Reversal of nocodazole-induced mitotic arrest in human U2OS cells assessed as Ser10 phosphorylated Histone H3-positive 4c population at 10 uM incubated for 16 hrs by flow cytometry (reference value: 94 %); assay type: functional
U2OS [10] = assay: Reversal of nocodazole-induced mitotic arrest in human U2OS cells assessed as decrease in cyclin B level at 0.3 to 10 uM incubated for 4 hrs by immunoblot analysis; assay type: functional, cell-based; details: dose 0.3-10 µM
[11] = biological target: Mitogen-activated protein kinase 3 (Homo sapiens) (UniProt P27361); assay: Inhibition of ERK1 (unknown origin) assessed as residual enzyme activity at 10 uM by Ambit kinase binding assay relative to control
[12] = biological target: Mitogen-activated protein kinase 7 (Homo sapiens) (UniProt Q13164); assay: Inhibition of ERK5 (unknown origin) assessed as residual enzyme activity at 10 uM by Ambit kinase binding assay relative to control
[13] = biological target: Misshapen-like kinase 1 (Homo sapiens) (UniProt Q8N4C8); assay: Inhibition of MINK (unknown origin) assessed as residual enzyme activity at 10 uM by Ambit kinase binding assay relative to control
[14] = test system: Proto-oncogene tyrosine-protein kinase receptor Ret (Homo sapiens), P07949 [V804M]; assay: Inhibition of RET V804M mutant (unknown origin) assessed as residual enzyme activity at 10 uM by Ambit kinase binding assay relative to control
U2OS [15] = assay: Reversal of paclitaxel-induced mitotic arrest in human U2OS cells assessed as accumulation of 4N phosphorylated Histone H3-negative cells incubated for 16 hrs by flow cytometry; assay type: functional, cell-based; details: dose 5-10 µM
U2OS [16] = assay: Induction of chromosome misalignment in human U2OS cells expressing histone H2B-GFP at 5 to 10 uM treated for 4 hrs followed by MG132 treatment for 30 to 60 mins and subsequent replacement of medium containing MG132 measured after 30 mins by immunofluoresence analysis; assay type: functional, cell-based; details: dose 5-10 µM, time 4.5-5 hrs
[17] = Inhibition of Mps1 in Potoroo PTK2 cells expressing EyFP-tagged human Mad2 assessed as reduction in time spent in mitosis at 10 uM incubated for 1 hr by fluorescence based imaging analysis relative to control; design: species or system Pt K2; details: Potorous tridactylus
How it was run: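 Randomly cycling PtK2 cells stably expressing hsMad2-EYFP were pretreated 1 h with 10 μM inhibitor, DMSO or no treatment. Time-lapse imaging at 37°C, 5% CO₂ scored mitotic duration from NEB to NER. Average time was reported (N=26–29); 95% CI; Student's t test.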

[18] = Inhibition of Mps1 in nocodazole-treated Potoroo PTK2 cells expressing EyFP-tagged human Mad2 assessed as decrease in Mad2 recruitment to kinetochore at 10 uM incubated for 1 hr by fluorescence based imaging analysis relative to nocodazole; design: species or system Pt K2; details: Potorous tridactylus
How it was run: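 PtK2 (male Potorous tridactylus kidney) cells stably expressing human Mad2-EYFP, cultured in Advanced MEM with 2% FBS. Cells were pretreated 1 h with 10 μM inhibitor or DMSO, then given DMSO or nocodazole (200 ng·ml⁻¹). Time-lapse imaging ran at 37°C from NEBD. Kinetochore Mad2-EYFP density was background-corrected and normalized. N=20–29 cells; 95% CI; Student's t test.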

[19] = biological target: Aurora kinase B (Homo sapiens) (UniProt Q96GD4); assay: Inhibition of Aurora B phosphorylation at Thr232 in human U2OS cells by Western blot analysis; assay type: cell-based
How it was run: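 Thymidine-released U2OS cells were treated with inhibitor or DMSO for 1 hr before mitotic entry, then with taxol (1 μM) plus MG132 (10 μM). Mitotic cells were collected by shake-off and immunoblotted for phospho-Aurora B (Thr232). Cyclin B served as the mitotic marker and the Mps1 mobility shift as autophosphorylation.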

HeLa S3 = assay: Effect on thymidine-treated human HeLa S3 cell populations after one cell doubling at 10 uM incubated for 4 hrs followed by thymidine release by immunofluorescence imaging analysis; assay type: functional, cell-based
HCT-116 [20] = assay: Induction of accumulation of human HCT-116 cells with <2N DNA content at 10 uM incubated for 4 days by FACS analysis; assay type: functional, cell-based; details: time 4.0 day
How it was run: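 HCT116 cells were treated with 10 μM compound or DMSO vehicle for the indicated times up to 96 h, then DNA content was profiled by flow cytometry.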

HCT-116 [21] = assay: Antiproliferative activity against human HCT-116 with p53+/+ cells at 10 uM incubated for 4 days by Syto60 staining based assay; assay type: functional, cell-based; details: time 4.0 day
How it was run: (§1)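 Proliferation read by Syto60 nucleic acid stain fluorescence (excitation 635 nm, emission 695 nm) after treatment for up to 96 h. Each time point normalized to its DMSO control. Mean ± SD from 4 independent experiments. Cells kept at 37°C, 5% CO2 in 10% FBS-supplemented medium.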

HCT-116 [22] = assay: Antiproliferative activity against human HCT-116 with BAX-/- cells at 10 uM incubated for 4 days by Syto60 staining based assay; assay type: functional, cell-based; details: time 4.0 day; how it was run: as §1
MCF-10A = assay: Antiproliferative activity against human MCF-10A cells assessed as loss of clonal survival upto 25 uM incubated for 10 days by crystal violet staining based assay; assay type: toxicity, cell-based; details: 240 h, time 10 day
A549 = assay: Antiproliferative activity against human A549 cells at 10 uM measured after 96 hrs in presence of Z-VAD-FMK by Syto60 staining based assay; assay type: functional, cell-based
[23] = biological target: Leukocyte tyrosine kinase receptor (Homo sapiens, UniProt P29376); assay: Binding affinity to LTK (unknown origin) assessed as dissociation constant by Ambit kinase binding assay
Chain of Leukocyte tyrosine kinase receptor (P29376 whole entry): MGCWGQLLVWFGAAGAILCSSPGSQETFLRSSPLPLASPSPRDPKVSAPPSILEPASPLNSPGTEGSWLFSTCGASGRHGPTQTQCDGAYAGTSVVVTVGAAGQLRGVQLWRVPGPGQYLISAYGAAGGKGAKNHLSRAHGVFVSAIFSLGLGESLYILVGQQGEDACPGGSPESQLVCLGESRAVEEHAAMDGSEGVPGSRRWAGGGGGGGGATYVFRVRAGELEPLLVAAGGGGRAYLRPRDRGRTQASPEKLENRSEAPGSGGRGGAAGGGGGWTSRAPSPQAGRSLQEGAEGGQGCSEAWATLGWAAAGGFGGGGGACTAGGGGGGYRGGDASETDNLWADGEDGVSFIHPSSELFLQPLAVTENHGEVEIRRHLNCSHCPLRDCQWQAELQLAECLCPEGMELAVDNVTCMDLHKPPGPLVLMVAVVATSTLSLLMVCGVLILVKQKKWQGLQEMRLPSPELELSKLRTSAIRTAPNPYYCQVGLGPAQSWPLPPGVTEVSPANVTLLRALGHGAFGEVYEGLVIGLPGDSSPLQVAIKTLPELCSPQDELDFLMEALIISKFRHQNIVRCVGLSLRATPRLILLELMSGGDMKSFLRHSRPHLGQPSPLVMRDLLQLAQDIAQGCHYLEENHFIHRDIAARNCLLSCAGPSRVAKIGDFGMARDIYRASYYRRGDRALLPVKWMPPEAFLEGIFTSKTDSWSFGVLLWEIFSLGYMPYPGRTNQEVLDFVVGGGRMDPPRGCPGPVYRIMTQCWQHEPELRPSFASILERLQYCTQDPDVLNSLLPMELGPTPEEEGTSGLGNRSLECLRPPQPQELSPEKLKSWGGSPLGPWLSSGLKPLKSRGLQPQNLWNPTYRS

Chain of Calcium/calmodulin-dependent protein kinase kinase 2 (Homo sapiens) (Q96RR4 2-588 limits assumed): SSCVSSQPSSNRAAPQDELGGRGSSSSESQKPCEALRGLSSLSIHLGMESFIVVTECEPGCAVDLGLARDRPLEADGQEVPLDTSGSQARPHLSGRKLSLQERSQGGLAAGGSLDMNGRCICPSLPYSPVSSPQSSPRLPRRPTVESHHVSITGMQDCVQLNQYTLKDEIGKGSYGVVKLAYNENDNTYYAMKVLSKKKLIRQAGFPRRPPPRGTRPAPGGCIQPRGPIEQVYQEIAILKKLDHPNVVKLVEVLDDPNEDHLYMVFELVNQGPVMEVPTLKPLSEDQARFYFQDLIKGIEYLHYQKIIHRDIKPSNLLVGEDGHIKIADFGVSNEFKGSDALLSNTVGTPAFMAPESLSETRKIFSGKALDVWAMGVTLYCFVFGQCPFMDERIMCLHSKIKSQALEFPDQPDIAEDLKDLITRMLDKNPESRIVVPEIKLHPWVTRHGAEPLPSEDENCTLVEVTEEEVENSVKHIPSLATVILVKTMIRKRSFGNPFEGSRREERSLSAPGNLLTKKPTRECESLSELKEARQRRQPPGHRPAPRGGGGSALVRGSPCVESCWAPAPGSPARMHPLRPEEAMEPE
Chain of Mitogen-activated protein kinase 3 (Homo sapiens) (P27361 whole entry): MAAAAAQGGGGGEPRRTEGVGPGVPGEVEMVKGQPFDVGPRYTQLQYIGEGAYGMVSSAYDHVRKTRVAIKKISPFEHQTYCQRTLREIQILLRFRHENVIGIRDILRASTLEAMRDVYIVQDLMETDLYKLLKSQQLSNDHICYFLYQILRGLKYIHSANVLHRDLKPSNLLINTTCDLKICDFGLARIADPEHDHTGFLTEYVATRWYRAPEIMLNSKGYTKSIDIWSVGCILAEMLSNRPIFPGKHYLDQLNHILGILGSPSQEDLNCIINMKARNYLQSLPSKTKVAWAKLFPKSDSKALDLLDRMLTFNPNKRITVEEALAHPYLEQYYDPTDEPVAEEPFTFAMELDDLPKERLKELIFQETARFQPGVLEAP
Chain of Serine/threonine-protein kinase 24 (Homo sapiens) (Q9Y6E0 whole entry, looked up): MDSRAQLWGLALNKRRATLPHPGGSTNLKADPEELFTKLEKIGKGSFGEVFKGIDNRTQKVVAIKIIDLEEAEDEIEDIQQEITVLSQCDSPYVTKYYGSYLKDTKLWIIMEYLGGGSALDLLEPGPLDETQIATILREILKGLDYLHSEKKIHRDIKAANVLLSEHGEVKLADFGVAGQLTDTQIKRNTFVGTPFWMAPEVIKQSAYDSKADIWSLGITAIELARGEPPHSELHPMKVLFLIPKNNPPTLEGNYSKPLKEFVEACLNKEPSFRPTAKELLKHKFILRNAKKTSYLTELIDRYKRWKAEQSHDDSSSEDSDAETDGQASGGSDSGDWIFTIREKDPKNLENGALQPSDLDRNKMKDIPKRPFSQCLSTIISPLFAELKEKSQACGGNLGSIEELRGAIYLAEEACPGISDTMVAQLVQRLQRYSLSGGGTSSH
Chain of Misshapen-like kinase 1 (Homo sapiens) (Q8N4C8 whole entry, looked up): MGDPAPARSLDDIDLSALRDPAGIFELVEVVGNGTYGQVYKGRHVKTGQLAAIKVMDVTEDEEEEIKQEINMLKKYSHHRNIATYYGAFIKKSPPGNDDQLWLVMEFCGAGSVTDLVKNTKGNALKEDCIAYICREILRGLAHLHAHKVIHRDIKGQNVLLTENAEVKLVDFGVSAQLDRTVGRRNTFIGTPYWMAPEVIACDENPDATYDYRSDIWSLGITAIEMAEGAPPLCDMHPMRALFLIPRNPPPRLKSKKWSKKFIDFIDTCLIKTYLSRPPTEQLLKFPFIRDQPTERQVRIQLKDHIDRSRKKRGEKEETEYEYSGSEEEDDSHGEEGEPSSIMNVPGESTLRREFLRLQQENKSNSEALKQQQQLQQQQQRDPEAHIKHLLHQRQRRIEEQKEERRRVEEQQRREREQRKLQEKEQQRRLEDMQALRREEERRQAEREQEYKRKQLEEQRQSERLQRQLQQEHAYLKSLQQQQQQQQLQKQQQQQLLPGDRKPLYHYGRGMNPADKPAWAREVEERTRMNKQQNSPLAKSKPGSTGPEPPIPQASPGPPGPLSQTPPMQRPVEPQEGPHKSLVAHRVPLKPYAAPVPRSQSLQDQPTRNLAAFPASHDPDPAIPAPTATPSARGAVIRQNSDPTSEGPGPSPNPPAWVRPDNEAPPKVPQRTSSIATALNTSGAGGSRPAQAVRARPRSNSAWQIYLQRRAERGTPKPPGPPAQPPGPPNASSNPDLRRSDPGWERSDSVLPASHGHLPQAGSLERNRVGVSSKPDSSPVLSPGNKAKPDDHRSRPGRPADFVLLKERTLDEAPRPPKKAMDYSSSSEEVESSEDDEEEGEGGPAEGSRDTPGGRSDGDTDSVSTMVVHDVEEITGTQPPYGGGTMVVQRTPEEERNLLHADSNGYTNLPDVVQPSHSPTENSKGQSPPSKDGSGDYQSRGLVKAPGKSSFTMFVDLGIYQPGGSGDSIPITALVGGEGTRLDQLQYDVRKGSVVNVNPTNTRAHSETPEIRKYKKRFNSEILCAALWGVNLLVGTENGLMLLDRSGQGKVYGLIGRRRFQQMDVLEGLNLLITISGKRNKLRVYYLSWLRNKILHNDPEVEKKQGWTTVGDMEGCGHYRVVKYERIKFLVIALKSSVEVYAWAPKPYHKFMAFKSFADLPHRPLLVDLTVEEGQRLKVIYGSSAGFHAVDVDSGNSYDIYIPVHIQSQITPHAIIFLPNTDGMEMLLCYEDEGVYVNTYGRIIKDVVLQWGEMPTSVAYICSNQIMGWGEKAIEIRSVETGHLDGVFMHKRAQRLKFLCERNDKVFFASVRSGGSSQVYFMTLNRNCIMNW
Chain of Aurora kinase B (Homo sapiens) (Q96GD4 whole entry): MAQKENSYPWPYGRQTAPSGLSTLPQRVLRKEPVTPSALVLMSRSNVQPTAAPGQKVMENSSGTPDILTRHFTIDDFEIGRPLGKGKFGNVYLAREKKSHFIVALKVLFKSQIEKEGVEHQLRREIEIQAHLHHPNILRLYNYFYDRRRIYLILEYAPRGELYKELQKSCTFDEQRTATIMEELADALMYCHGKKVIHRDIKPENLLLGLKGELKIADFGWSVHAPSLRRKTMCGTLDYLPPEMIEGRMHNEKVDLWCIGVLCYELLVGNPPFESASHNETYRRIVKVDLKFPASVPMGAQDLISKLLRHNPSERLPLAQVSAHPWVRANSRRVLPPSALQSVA
Chain of Serine/threonine-protein kinase 26 (Homo sapiens) (Q9P289 2-416 limits assumed): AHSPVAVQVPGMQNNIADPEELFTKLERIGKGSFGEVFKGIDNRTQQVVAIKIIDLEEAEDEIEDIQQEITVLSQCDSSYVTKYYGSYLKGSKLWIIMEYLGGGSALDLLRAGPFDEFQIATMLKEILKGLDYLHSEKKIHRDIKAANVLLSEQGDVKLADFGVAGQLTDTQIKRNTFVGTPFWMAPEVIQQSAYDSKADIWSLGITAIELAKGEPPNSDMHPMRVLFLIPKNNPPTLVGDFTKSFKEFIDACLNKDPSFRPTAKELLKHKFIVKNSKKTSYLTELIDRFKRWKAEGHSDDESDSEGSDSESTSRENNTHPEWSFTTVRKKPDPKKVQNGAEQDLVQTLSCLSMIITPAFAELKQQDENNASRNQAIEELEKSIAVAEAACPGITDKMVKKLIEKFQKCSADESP
Chain of Aurora kinase C (Homo sapiens) (Q9UQB9 whole entry): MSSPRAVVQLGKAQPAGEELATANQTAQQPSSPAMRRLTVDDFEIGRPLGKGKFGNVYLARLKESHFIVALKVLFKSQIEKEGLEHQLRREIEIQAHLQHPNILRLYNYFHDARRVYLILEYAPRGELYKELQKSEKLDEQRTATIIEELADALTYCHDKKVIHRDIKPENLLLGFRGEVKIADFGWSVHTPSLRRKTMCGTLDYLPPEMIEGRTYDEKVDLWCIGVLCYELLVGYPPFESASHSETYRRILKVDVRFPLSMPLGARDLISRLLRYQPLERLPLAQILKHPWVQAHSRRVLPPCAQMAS

Activity [1]: 23%
Activity [2]: 26%
Activity [3]: 3.4%
Activity [4]: 0.1%
Activity [5]: 1.8%
Activity [6]: 2.4%
Activity [7]: 12%
Activity [8]: 22%
Compound: O=C1c2ccccc2-c2n[nH]c3cccc1c23

Activity [11]: 23%
Activity [12]: 11%
Activity [13]: 34%
Activity [14]: 0.5%
inhibition [19]: Active
Kd [23]: 29 nM
Compound: COc1cc(N2CCC(O)CC2)ccc1Nc1cc(Nc2ccccc2S(=O)(=O)C(C)C)c2cc[nH]c2n1
Activity (U2OS [9]): 1%
Activity (U2OS [10]): Active
Activity (U2OS [15]): Dose-Dependent Effect
Activity (U2OS [16]): Active
inhibition at 10 µM [17]: ~40%
inhibition at 10 µM [18]: 70%
Activity (HeLa S3): inactive
Activity (HCT-116 [20]): Active
Activity (HCT-116 [21]): Active
Activity (HCT-116 [22]): Active
Activity (MCF-10A): Toxic
Activity (A549): Active
